# Results taken from ChEMBL document CHEMBL5705899 (Biochem J, 2014).
# Active and inactive are the calls of the source. The rule behind the calls is not given here.
# What was measured:
# [1] = biological target: CDK9/Cyclin K (Homo sapiens) (UniProt P50750+O75909); assay: Inhibition of human CDK9/CycK at 1 uM using RBER-CHKtide as substrate in presence of 33P-ATP by ProQinase assay; format: protein-complex assay
# [2] = biological target: Mitogen-activated protein kinase kinase kinase 5 (Homo sapiens) (UniProt Q99683); assay: Inhibition of human ASK1 at 1 uM using RBER-GSK3 as substrate in presence of 33P-ATP by ProQinase assay
# [3] = biological target: PI3-kinase p110-alpha/p85-alpha (Homo sapiens) (UniProt P27986+P42336); assay: Inhibition of recombinant human N-terminal His6-tagged PI3Kalpha (2 to 1068 residues)/p85A (1 to 724 residues) expressed in baculovirus expression system at 1 uM using diC8 PIP2 as substrate incubated for 80 mins by ADP-Glo assay
# [4] = biological target: Serine/threonine-protein kinase Nek11 (Homo sapiens) (UniProt Q8NG66); assay: Inhibition of human NEK11 at 1 uM using MBP as substrate in presence of 33P-ATP by ProQinase assay
# [5] = biological target: Ribosomal protein S6 kinase alpha-3 (Homo sapiens) (UniProt P51812); assay: Inhibition of human RPS6KA3 at 1 uM using bio-4xCHKT as substrate in presence of 33P-ATP by ProQinase assay
# [6] = biological target: Activin receptor type-1B (Homo sapiens) (UniProt P36896); assay: Inhibition of human ACVR1B at 1 uM using RBER-CHKtide as substrate in presence of 33P-ATP by ProQinase assay
# [7] = biological target: Dual specificity mitogen-activated protein kinase kinase 2 (Homo sapiens) (UniProt P36507); assay: Inhibition of recombinant human N-terminal GST/C-terminal His6-tagged MKK2 (2 to 400 residues) expressed in Escherichia coli assessed as remaining activity at 1 uM using MBP as substrate incubated for 30 mins in presence of [gamma-33P]ATP by filter binding method relative to control
# [8] = biological target: Phosphatidylinositol 4,5-bisphosphate 3-kinase catalytic subunit alpha isoform (Homo sapiens, UniProt P42336); assay: Inhibition of PI3Kalpha (unknown origin) using PtdIns(4,5)P2 as substrate preincubated for 20 mins followed by substrate addition and measured after 80 mins by Kinase-Glo assay
# How it was run: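 PIK3CA at 20 nM in 50 mM Tris/HCl pH 7.4, 0.05% CHAPSO, 10 mM MgCl2 and 2.1 mM DTT was pre-incubated with inhibitor at varying concentrations for 20 min. Then 80 μM PtdIns(4,5)P2 and 8 μM ATP (below apparent Km) were added, with 2% DMSO final. The reaction ran 80 min at ambient temperature, followed by Kinase-Glo Plus for 20 min and a luminescence read.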
# [9] = biological target: Serine/threonine-protein kinase WNK3 (Homo sapiens) (UniProt Q9BYP7); assay: Inhibition of human WNK3 at 1 uM using RB-S6P as substrate in presence of 33P-ATP by ProQinase assay
# [10] = biological target: Myosin light chain kinase 2, skeletal/cardiac muscle (Homo sapiens) (UniProt Q9H1R3); assay: Inhibition of human MYLK2 at 1 uM using RB-S6P as substrate in presence of 33P-ATP by ProQinase assay
# [11] = biological target: Serine/threonine-protein kinase MARK2 (Homo sapiens) (UniProt Q7KZI7); assay: Inhibition of recombinant human N-terminal His6-tagged MARK2 (2 to 691 residues) expressed in baculovirus infected Sf21 cells assessed as remaining activity at 1 uM using KKKVSRSGLYRSPSMPENLNRPR as substrate incubated for 30 mins in presence of [gamma-33P]ATP by filter binding method relative to control
# [12] = biological target: MAP/microtubule affinity-regulating kinase 3 (Homo sapiens) (UniProt P27448); assay: Inhibition of human MARK3 at 1 uM using RBER-CHKtide as substrate in presence of 33P-ATP by ProQinase assay
# [13] = biological target: Tyrosine-protein kinase Fgr (Homo sapiens) (UniProt P09769); assay: Inhibition of human FGR at 1 uM using polyEY as substrate in presence of 33P-ATP by ProQinase assay
# [14] = biological target: Serine/threonine-protein kinase Chk1 (Homo sapiens) (UniProt O14757); assay: Inhibition of human CHK1 at 1 uM using RBER-CHKtide as substrate in presence of 33P-ATP by ProQinase assay
# [15] = biological target: Vascular endothelial growth factor receptor 3 (Homo sapiens) (UniProt P35916); assay: Inhibition of human VEGFR3 at 1 uM using polyEY as substrate in presence of 33P-ATP by ProQinase assay
# [16] = biological target: PI3K p110 beta/p85 alpha (Homo sapiens) (UniProt P27986+P42338); assay: Inhibition of recombinant human N-terminal His6-tagged PI3Kbeta (1 to 1070 residues)/p85A (1 to 724 residues) expressed in baculovirus expression system at 1 uM using diC8 PIP2 as substrate incubated for 60 mins by ADP-Glo assay
# [17] = biological target: Ephrin type-A receptor 7 (Homo sapiens) (UniProt Q15375); assay: Inhibition of human EPHA7 at 1 uM using polyEy as substrate in presence of 33P-ATP by ProQinase assay
# [18] = biological target: Protein kinase C zeta type (Homo sapiens) (UniProt Q05513); assay: Inhibition of recombinant human N-terminal His6-tagged PKCzeta (2 to 592 residues) expressed in baculovirus infected Sf21 cells assessed as remaining activity at 1 uM using ERMRPRKRQGSVRRV as substrate incubated for 30 mins in presence of [gamma-33P]ATP by filter binding method relative to control
# [19] = biological target: Tyrosine-protein kinase FRK (Homo sapiens) (UniProt P42685); assay: Inhibition of human FRK at 1 uM using PolyEY as substrate in presence of 33P-ATP by ProQinase assay
# [20] = biological target: Homeodomain-interacting protein kinase 1 (Homo sapiens) (UniProt Q86Z02); assay: Inhibition of recombinant human N-terminal GST-tagged HIPK1 (158 to 555 residues) expressed in Escherichia coli assessed as remaining activity at 1 uM using MBP as substrate incubated for 30 mins in presence of [gamma-33P]ATP by filter binding method relative to control
# [21] = biological target: Serine/threonine-protein kinase pim-1 (Homo sapiens) (UniProt P11309); assay: Inhibition of human PIM1 at 1 uM using RBER-GSK3 as substrate in presence of 33P-ATP by ProQinase assay
# [22] = biological target: Tyrosine-protein kinase ABL2 (Homo sapiens) (UniProt P42684); assay: Inhibition of human ABL2 at 1 uM using poly(Ala,Glu,Lys,Tyr) as substrate in presence of 33P-ATP by ProQinase assay
# [23] = biological target: Tyrosine-protein kinase Mer (Homo sapiens) (UniProt Q12866); assay: Inhibition of human MERTK at 1 uM using polyEY as substrate in presence of 33P-ATP by ProQinase assay
# [24] = biological target: Activated CDC42 kinase 1 (Homo sapiens) (UniProt Q07912); assay: Inhibition of human ACK1 at 1 uM using polyEy as substrate in presence of 33P-ATP by ProQinase assay
# Ephrin type-A receptor 7 (Homo sapiens), sequence (Q15375 28-998 limits assumed): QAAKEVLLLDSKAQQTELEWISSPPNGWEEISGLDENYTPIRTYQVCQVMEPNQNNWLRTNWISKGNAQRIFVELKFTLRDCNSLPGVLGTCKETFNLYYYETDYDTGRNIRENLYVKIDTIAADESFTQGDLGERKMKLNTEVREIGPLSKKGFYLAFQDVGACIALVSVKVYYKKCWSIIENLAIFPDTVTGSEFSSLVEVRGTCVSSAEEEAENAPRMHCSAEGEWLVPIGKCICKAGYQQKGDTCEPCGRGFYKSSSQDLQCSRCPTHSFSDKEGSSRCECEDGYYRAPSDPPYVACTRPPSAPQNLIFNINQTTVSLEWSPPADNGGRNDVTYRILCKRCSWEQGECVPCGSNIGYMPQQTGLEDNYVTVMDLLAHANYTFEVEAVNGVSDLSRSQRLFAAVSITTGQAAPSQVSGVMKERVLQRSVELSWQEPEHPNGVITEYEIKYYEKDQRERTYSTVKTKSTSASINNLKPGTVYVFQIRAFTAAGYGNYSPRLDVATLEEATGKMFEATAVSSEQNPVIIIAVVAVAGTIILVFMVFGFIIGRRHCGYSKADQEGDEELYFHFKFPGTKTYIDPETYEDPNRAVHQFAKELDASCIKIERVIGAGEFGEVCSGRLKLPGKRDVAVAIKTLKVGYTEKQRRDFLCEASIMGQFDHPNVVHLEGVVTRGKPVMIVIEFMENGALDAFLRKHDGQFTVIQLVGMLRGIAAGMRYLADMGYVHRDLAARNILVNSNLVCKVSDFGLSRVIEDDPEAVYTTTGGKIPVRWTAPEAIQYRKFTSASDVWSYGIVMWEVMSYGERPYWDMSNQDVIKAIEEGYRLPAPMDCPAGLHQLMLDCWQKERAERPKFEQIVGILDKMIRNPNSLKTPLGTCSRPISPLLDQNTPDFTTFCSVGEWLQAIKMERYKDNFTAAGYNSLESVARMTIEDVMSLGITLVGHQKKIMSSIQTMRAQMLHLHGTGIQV
# Serine/threonine-protein kinase Nek11 (Homo sapiens), sequence (Q8NG66 whole entry): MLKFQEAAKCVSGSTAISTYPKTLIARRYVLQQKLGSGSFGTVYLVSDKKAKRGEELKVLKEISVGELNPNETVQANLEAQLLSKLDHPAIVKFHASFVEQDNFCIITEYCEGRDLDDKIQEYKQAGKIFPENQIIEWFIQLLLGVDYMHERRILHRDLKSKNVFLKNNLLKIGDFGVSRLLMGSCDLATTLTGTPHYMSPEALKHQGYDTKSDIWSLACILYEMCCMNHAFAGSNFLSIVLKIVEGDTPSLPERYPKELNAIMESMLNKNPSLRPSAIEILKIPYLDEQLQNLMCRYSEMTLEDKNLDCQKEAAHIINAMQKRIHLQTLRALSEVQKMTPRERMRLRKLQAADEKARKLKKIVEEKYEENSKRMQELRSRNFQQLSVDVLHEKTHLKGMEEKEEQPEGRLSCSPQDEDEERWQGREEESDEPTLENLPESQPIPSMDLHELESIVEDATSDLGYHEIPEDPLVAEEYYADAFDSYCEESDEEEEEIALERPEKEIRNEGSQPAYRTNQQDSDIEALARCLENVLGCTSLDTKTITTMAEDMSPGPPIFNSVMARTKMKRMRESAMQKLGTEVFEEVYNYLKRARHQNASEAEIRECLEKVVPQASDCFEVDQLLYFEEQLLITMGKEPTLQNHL
# Vascular endothelial growth factor receptor 3 (Homo sapiens), sequence (P35916 whole entry, the tested form may be a part): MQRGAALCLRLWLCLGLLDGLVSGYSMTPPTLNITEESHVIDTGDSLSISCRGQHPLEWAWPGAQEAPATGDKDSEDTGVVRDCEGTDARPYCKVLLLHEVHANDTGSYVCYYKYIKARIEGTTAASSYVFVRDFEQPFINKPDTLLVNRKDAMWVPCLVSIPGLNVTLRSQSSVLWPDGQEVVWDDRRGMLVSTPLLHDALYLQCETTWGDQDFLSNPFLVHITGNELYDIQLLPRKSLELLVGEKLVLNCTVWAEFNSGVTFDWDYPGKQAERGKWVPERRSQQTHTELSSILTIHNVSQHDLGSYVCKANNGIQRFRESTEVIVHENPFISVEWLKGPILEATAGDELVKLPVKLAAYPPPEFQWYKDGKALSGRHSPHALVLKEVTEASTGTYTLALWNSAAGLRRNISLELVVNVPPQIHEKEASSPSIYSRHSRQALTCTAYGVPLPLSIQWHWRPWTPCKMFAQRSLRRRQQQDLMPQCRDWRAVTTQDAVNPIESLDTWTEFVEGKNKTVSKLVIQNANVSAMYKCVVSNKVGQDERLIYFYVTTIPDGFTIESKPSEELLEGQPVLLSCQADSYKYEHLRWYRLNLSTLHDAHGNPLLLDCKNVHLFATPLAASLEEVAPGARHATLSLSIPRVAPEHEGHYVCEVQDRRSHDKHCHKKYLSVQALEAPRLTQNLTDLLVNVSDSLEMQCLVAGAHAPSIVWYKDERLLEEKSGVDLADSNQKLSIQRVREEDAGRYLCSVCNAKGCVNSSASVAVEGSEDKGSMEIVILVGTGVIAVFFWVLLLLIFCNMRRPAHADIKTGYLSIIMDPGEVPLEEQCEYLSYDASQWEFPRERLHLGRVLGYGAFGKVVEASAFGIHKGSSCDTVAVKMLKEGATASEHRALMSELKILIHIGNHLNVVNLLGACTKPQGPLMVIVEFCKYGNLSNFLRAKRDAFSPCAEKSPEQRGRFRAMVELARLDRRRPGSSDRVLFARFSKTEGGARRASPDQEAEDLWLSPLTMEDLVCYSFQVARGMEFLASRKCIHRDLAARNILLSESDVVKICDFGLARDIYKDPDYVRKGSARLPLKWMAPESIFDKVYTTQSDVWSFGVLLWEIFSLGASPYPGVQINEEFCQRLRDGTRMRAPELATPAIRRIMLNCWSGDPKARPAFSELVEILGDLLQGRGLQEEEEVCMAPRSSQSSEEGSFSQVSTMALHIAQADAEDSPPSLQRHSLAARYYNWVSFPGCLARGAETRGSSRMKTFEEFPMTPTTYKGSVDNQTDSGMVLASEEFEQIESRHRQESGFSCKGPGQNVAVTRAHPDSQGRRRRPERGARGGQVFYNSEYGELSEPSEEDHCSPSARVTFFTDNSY
# Tyrosine-protein kinase FRK (Homo sapiens), sequence (P42685 whole entry, the tested form may be a part): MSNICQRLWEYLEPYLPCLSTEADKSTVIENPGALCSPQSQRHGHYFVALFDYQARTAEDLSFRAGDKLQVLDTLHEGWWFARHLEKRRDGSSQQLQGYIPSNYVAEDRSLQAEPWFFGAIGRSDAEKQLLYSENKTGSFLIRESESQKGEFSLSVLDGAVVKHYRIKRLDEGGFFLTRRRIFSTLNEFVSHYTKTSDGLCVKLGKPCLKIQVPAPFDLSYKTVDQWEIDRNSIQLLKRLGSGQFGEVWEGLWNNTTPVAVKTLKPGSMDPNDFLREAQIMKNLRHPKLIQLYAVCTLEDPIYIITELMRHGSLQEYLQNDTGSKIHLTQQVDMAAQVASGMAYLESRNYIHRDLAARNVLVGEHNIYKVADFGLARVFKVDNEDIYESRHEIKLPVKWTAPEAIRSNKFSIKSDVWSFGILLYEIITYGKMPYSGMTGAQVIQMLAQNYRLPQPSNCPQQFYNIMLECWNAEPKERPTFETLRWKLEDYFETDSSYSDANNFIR
# Homeodomain-interacting protein kinase 1 (Homo sapiens), sequence (Q86Z02 whole entry, looked up, the tested form may be a part): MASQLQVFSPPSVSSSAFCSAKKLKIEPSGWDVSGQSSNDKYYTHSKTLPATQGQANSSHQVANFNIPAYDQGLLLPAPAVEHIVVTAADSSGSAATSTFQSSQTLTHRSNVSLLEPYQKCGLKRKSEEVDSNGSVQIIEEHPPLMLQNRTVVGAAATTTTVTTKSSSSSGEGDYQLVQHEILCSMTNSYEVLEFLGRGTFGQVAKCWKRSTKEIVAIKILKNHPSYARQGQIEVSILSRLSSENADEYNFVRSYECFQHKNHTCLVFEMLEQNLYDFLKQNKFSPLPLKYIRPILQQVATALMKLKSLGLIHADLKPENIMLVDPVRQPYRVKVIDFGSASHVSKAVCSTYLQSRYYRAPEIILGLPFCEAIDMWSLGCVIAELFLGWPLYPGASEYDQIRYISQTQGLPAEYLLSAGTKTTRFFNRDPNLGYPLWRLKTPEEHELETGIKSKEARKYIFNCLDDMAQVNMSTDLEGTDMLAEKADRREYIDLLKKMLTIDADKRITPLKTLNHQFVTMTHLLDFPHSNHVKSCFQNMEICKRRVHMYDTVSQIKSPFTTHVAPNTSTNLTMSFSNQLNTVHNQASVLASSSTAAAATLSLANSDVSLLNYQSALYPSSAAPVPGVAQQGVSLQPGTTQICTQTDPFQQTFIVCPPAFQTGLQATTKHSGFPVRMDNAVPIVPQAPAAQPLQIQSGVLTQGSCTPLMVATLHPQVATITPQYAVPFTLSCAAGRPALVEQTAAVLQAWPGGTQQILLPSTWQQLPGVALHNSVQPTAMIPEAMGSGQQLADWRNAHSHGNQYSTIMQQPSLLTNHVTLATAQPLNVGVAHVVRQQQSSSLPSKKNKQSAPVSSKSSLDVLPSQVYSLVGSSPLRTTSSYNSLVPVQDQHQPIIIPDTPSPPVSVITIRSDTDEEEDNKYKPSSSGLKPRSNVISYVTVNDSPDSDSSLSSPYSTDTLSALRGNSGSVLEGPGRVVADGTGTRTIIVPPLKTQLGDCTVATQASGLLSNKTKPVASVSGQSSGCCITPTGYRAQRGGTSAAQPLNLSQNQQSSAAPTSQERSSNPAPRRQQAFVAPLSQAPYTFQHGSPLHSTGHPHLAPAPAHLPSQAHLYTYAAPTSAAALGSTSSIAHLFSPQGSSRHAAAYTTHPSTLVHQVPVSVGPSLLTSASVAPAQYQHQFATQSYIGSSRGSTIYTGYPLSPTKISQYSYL
# Serine/threonine-protein kinase pim-1 (Homo sapiens), sequence (P11309 whole entry, looked up): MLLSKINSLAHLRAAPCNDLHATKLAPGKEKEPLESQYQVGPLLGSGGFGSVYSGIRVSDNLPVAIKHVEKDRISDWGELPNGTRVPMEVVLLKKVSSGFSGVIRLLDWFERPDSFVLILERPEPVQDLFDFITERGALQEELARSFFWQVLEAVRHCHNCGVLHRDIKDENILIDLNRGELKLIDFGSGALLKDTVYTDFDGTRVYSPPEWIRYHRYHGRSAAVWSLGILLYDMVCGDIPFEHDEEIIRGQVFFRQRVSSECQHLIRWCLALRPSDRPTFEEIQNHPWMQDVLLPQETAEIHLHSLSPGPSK
smiles,measurement,setting,value
CC(C)(O)CNc1ncc(-c2ccnc(Nc3ccnc(Cl)c3)n2)c(CC2CC2)n1,inhibition,[1],inactive
same,inhibition,[2],inactive
same,inhibition,[3],inactive
same,inhibition,[4],inactive
same,inhibition,[5],inactive
same,inhibition,[6],inactive
same,Activity,[7],111%
same,IC50,[8],8.04 µM
same,inhibition,[9],inactive
same,inhibition,[10],inactive
same,Activity,[11],108%
same,inhibition,[12],inactive
same,inhibition,[13],inactive
same,inhibition,[14],inactive
same,inhibition,[15],inactive
same,inhibition,[16],inactive
same,inhibition,[17],inactive
same,Activity,[18],103%
same,inhibition,[19],inactive
same,Activity,[20],108%
same,inhibition,[21],inactive
same,inhibition,[22],inactive
same,inhibition,[23],inactive
same,inhibition,[24],inactive
